Screens: PubChem BioAssay, The Scripps Research Institute Molecular Screening Center
PAFAH1B3 inh: inhibitors of human PAFAH1B3; Q15102; recombinant PAFAH1B3, FP-rhodamine probe, fluorescence polarization; inhibition, % at 3.39 µM; 340,000 compounds, 0.28% hits; AID 492972;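 active means inhibition above the screen-wide average of all tested compounds plus 3 SD, cut at about 25% in these data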
Target sequence (Q15102 whole entry, looked up): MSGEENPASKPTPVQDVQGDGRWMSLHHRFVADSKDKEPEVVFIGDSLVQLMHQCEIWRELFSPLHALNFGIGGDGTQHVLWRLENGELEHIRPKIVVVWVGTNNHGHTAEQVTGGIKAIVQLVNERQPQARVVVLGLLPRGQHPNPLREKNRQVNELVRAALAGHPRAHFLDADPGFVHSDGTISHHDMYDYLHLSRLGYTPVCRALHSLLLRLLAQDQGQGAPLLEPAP
IMP-1 inhibitor: inhibitors of Pseudomonas aeruginosa IMP-1 metallo-beta-lactamase | purified IMP-1, nitrocefin hydrolysis, epi-absorbance fluorescence | inhibition, % at 5.6 µM | 290,000 compounds, 0.45% hits;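 active means inhibition above the mean plus 3 SD of all compounds in the same screening run, cut at about 4.5% in these data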
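System: purified recombinant IMP-1 beta-lactamase. Medium: Zinc- and detergent-supplemented HEPES buffer, pH 7.1. Compound: one 5.6 µM dose […]. Schedule: 15 min preincubation plus 25 min reaction at 25 °C. Technique: Epi-absorbance fluorescence, 480 nm excitation, 530 nm emission.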
pPAFAH FP inh: pPAFAH (human) enzyme inhibition | recombinant pPAFAH, FP-rhodamine probe fluorescence polarization | inhibition, % at 3.39 µM | Q13093 | 330,000 compounds, 1.5% hits;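 active means inhibition above the mean inhibition across the screen plus 3 SD, cut at about 25% in these data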;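 further: inhibitors block binding of the rhodamine activity-based probe so polarization drops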
PAFAH2 inh: PAFAH2 (human) inhibition; inhibition, % at 3.39 µM; recombinant PAFAH2, FP-rhodamine activity probe, fluorescence polarization; 340,000 compounds, 0.99% hits; AID 492956; Q99487;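 active means inhibition above the mean over all tested compounds plus 3 SD, cut at about 30% in these data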;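 further: inhibitors block probe labeling of enzyme so polarization drops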
VIM-2 inhibitor: blocks Pseudomonas aeruginosa VIM-2 metallo-beta-lactamase | purified VIM-2, nitrocefin hydrolysis, epi-absorbance fluorescence | inhibition, % at 5.6 µM | 290,000 compounds, 0.89% hits | AID 1527;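 active means inhibition above the mean of all tested compounds plus 3 SD, cutoff set per screening run, cut at about 7.5% in these data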;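 further: red hydrolysis product quenches plate fluorescence so inhibitors raise well fluorescence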
PAFAH1B2 FP inh: PAFAH1B2 (human) inhibition; 340,000 compounds, 1.2% hits; inhibition, % at 3.39 µM; recombinant PAFAH1B2, FP-rhodamine activity probe, fluorescence polarization; P68402;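 active means inhibition above the mean of all tested compounds plus 3 SD, cut at about 24% in these data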
Target sequence (P68402 whole entry, looked up): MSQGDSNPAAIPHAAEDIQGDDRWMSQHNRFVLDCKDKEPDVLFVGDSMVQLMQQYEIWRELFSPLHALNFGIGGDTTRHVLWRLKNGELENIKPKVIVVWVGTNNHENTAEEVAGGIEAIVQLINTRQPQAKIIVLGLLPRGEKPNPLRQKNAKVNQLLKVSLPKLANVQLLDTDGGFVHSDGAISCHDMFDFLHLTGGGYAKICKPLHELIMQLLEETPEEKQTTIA
Of the large screens only hits and unclear results are named; the others gave an inactive call. A selection: hits, their analogues and other compounds. The true share with any hit is near 3.6%.

O=[N+]([O-])c1cc(S(=O)(=O)Nc2ccccc2)ccc1N1CCN(c2ccc(O)cc2)CC1	pPAFAH FP inh 30
O=C1CS/C(=C\S(=O)(=O)c2ccc(Cl)cc2)N1	PAFAH1B2 FP inh 25
O=C(COc1cc(O)c2c(=O)cc(-c3ccccc3)oc2c1)c1cccc([N+](=O)[O-])c1	PAFAH1B2 FP inh 25
CCc1ccc(-n2cc(-c3ccc([N+](=O)[O-])cc3)[nH]c2=S)cc1	none
O=C(CCS(=O)(=O)c1ccc(Br)cc1)NCc1ccco1	IMP-1 inhibitor 19.9
CC(=O)/C(=C/Nc1ccc(Oc2ccccc2)cc1)c1ccccc1	none
CCN1C(=O)c2ccc(C(=O)Nc3ncc(C)s3)cc2C1=O	none
COc1cccc(-c2cc(C(=O)NCCCN3CCOCC3)no2)c1	none
Cc1sc2ncnc(NCC(c3ccccc3)N(C)C)c2c1C (configuration not stated)	VIM-2 inhibitor 8.7
CCOC(=O)CCNC(=O)N1CCCC(Cc2ccccc2)(C(=O)OCC)C1 (configuration not stated)	none
COc1ccc(S(=O)(=O)Nc2c(O)ccc3ccccc23)cc1OC	none (no result: IMP-1 inhibitor, VIM-2 inhibitor)
CCN(CC)CCNC(=O)c1ccc(Cl)c(S(=O)(=O)Nc2ccccc2OC)c1	IMP-1 inhibitor 5.4
CCOc1cc(N2CCOCC2)c(OCC)cc1NC(=O)COC(=O)c1ccc(Cl)nc1	none (no result: IMP-1 inhibitor, VIM-2 inhibitor)
Nc1cc2cccnc2cc1Cl	PAFAH1B3 inh 37, PAFAH2 inh 44 (no result: IMP-1 inhibitor, pPAFAH FP inh, VIM-2 inhibitor)
COc1ccccc1OCCNC(=O)c1ccc2c(c1)CCC2	none
COc1ccc(C)cc1S(=O)(=O)N1CCCC(C(=O)N2CCN(c3ccccc3)CC2)C1 (configuration not stated)	none
Cc1ccc(C(CCN(Cc2ccccc2)C(=O)c2ccco2)c2ccco2)cc1 (configuration not stated)	pPAFAH FP inh 30
CCC(=O)c1ccc(N2CCN(C(=O)c3cccs3)CC2)c(F)c1	none
COc1ccc(C(=S)N2CCN(c3ccccc3Cl)CC2)cc1OC	none
Cc1ccc(S(=O)(=O)N2CCCC2c2nc3ccccc3s2)cc1 (configuration not stated)	pPAFAH FP inh 31.2
CC(=O)c1ccc(NCC(=O)N2CCN(S(=O)(=O)c3ccccc3)CC2)cc1	none (no result: IMP-1 inhibitor, VIM-2 inhibitor)
CC(C)C(NC(=O)c1ccccc1F)C(=O)NCCCn1ccnc1 (configuration not stated)	none (no result: IMP-1 inhibitor, VIM-2 inhibitor)
CN1OC[C@@H]2CN(Cc3ccccc3)[C@H](c3cccc(Oc4ccccc4)c3)C[C@@H]21	none (no result: IMP-1 inhibitor, pPAFAH FP inh, VIM-2 inhibitor)
COc1cc(CNCCO)cc(Cl)c1OCc1ccc(Cl)cc1Cl	pPAFAH FP inh 28
CCc1ccc(-c2cn(C3CCCCC3)c(=S)[nH]2)cc1	pPAFAH FP inh 30
CN(CC(=O)Nc1cc(Cl)ccc1C#N)C1CCS(=O)(=O)C1 (configuration not stated)	none (no result: IMP-1 inhibitor, VIM-2 inhibitor)
COc1cc(/C=N/NC(=O)c2ccc(CN(C)S(=O)(=O)c3ccc(C)cc3)cc2)ccc1O	none
O=C(CN1CCCC1)NCC1(c2ccccc2)CCOCC1	none
CC1CCc2c(sc3[nH]c(=S)n(C)c(=O)c23)C1 (configuration not stated)	none
CC(C)c1ccc(N2C(=O)/C(=C/N(C)C)SC2=S)cc1	pPAFAH FP inh 29
O=C(c1cc(-c2ccco2)on1)N1CCc2ccccc2C1	pPAFAH FP inh 29.9
CCOc1ccccc1C(=O)N/N=C/c1coc2ccc(C)cc2c1=O	IMP-1 inhibitor 10 (no result: pPAFAH FP inh)
O=C(Nc1scc(-c2ccccc2)c1C(=O)O)c1ccco1	IMP-1 inhibitor 4.8
CCN(CC)S(=O)(=O)c1cccc(N=Nc2sc(N)nc2C)c1	pPAFAH FP inh 26
O=C(O)c1ccc(COc2ccc3c4c(c(=O)oc3c2)CCC4)o1	VIM-2 inhibitor 8.5
COc1nnc(-c2ccc(C)c(S(=O)(=O)NC(C)(C)CO)c2)c2ccccc12	none
O=c1ncc(F)c[nH]1	none (no result: PAFAH1B3 inh, IMP-1 inhibitor, PAFAH2 inh, VIM-2 inhibitor, PAFAH1B2 FP inh)
O=c1c2ccccc2ncn1-c1cccc(Cl)c1	IMP-1 inhibitor 36
CCC(C)N1C(=O)/C(=C/c2c(NCCCOC(C)C)nc3c(C)cccn3c2=O)SC1=S (configuration not stated)	PAFAH1B3 inh 38, PAFAH2 inh 52, PAFAH1B2 FP inh 34
Cc1nc(-c2cccc(S(=O)(=O)N3CCC(C)CC3)c2)cs1	PAFAH1B2 FP inh 30.2
